Data taken from ChEMBL document CHEMBL1795341, “Efficient synthesis, structural characterization and anti-microbial activity of chiral aryl boronate esters of 1,2-O-isopropylidene-α-D-xylofuranose” (2011).
Values after ≈ are worked out from the molar mass of the structure shown.

Columns and labels:
Format in all cases: functional
Aspergillus niger [1] = assay: Antifungal activity against Aspergillus niger MTCC 282 at 100 ug after 48 hrs by agar well diffusion method; details: MTCC 282, 48 h, read-out: DIZ
In short: (§1)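 Agar well diffusion on potato dextrose agar; 0.5 ml week-old culture spread over solidified plates, 6 mm wells bored. Compounds dissolved in DMSO at different concentrations and added to wells, with controls. Incubated 27 °C for 48 h; inhibition zone diameter measured in mm; three to four replicates per treatment.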

Candida albicans [2] = assay: Antifungal activity against Candida albicans MTCC 227 at 100 ug after 48 hrs by agar well diffusion method; details: MTCC 227, 48 h, read-out: DIZ; in short: as §1
Saccharomyces cerevisiae [3] = assay: Antifungal activity against Saccharomyces cerevisiae MTCC 36 at 100 ug after 48 hrs by agar well diffusion method; details: MTCC 36, 48 h, read-out: DIZ; in short: as §1
Diutina rugosa [4] = assay: Antifungal activity against Candida rugosa NCIM 3462 at 100 ug after 48 hrs by agar well diffusion method; details: NCIM 3462, 48 h, read-out: DIZ; in short: as §1
Saccharomyces cerevisiae [5] = assay: Antifungal activity against Saccharomyces cerevisiae MTCC 36 at 150 ug after 48 hrs by agar well diffusion method; details: MTCC 36, 48 h, read-out: DIZ; in short: as §1
Escherichia coli = assay: Antibacterial activity against Escherichia coli MTCC 443 by broth microdilution method
Bacillus subtilis = assay: Antibacterial activity against Bacillus subtilis MTCC 441 by broth microdilution method
Candida albicans [6] = assay: Antifungal activity against Candida albicans MTCC 227 at 150 ug after 48 hrs by agar well diffusion method; details: MTCC 227, 48 h, read-out: DIZ; in short: as §1
Aspergillus niger [7] = assay: Antifungal activity against Aspergillus niger MTCC 282 at 150 ug after 48 hrs by agar well diffusion method; details: MTCC 282, 48 h, read-out: DIZ; in short: as §1
Diutina rugosa [8] = assay: Antifungal activity against Candida rugosa NCIM 3462 at 150 ug after 48 hrs by agar well diffusion method; details: NCIM 3462, 48 h, read-out: DIZ; in short: as §1
Staphylococcus aureus = assay: Antibacterial activity against Staphylococcus aureus MTCC 96 by broth microdilution method
[9] = system: Staphylococcus epidermidis; assay: Antibacterial activity against Staphylococcus epidermidis MTCC 2639 by broth microdilution method
Klebsiella pneumoniae = assay: Antibacterial activity against Klebsiella pneumoniae MTCC 618 by broth microdilution method
Pseudomonas aeruginosa = assay: Antibacterial activity against Pseudomonas aeruginosa MTCC 741 by broth microdilution method

SMILES | MIC (Escherichia coli) [µg/mL] | MIC (Bacillus subtilis) [µg/mL] | MIC (Staphylococcus aureus) [µg/mL] | MIC [9] [µg/mL] | MIC (Klebsiella pneumoniae) [µg/mL] | MIC (Pseudomonas aeruginosa) [µg/mL] | zone of inhibition at 100 µg/disc (Aspergillus niger [1]) [mm] | zone of inhibition at 100 µg/disc (Candida albicans [2]) [mm] | zone of inhibition at 100 µg/disc (Saccharomyces cerevisiae [3]) [mm] | zone of inhibition at 100 µg/disc (Diutina rugosa [4]) [mm] | zone of inhibition at 150 µg/disc (Saccharomyces cerevisiae [5]) [mm] | zone of inhibition at 150 µg/disc (Candida albicans [6]) [mm] | zone of inhibition at 150 µg/disc (Aspergillus niger [7]) [mm] | zone of inhibition at 150 µg/disc (Diutina rugosa [8]) [mm]
C[C@@H]1[C@H](O)[C@@H](C)/C=C/C=C/C=C/C=C/C=C/C=C/C=C/[C@H](O[C@@H]2O[C@H](C)[C@@H](O)[C@H](N)[C@@H]2O)C[C@@H]2O[C@](O)(C[C@@H](O)C[C@@H](O)[C@H](O)CC[C@@H](O)C[C@@H](O)CC(=O)O[C@H]1C)C[C@H](O)[C@H]2C(=O)O [AMPHOTERICIN B] |  |  |  |  |  |  | 25 | 23.5 | 22 | 21 |  |  |  | 
CC1(C)O[C@H]2O[C@@H]3COB(c4ccc5ccccc5c4)O[C@@H]3[C@H]2O1 | 150 (≈ 460 µM) | 150 (≈ 460 µM) | 150 (≈ 460 µM) | 75 (≈ 230 µM) | 150 (≈ 460 µM) | 150 (≈ 460 µM) | 0 | 6 | 7 | 13 | 11 | 9 | 4 | 16
CC1(C)O[C@H]2O[C@@H]3COB(c4cccs4)O[C@@H]3[C@H]2O1 | 150 (≈ 532 µM) | 75 (≈ 266 µM) | 150 (≈ 532 µM) | 37.5 (≈ 133 µM) | 150 (≈ 532 µM) | 75 (≈ 266 µM) | 9 | 0 | 12 | 9 | 17 | 6 | 11 | 13
CN[C@@H]1[C@H](O[C@H]2[C@H](O[C@H]3[C@H](O)[C@@H](O)[C@H](N=C(N)N)[C@@H](O)[C@@H]3N=C(N)N)O[C@@H](C)[C@]2(O)C=O)O[C@@H](CO)[C@H](O)[C@H]1O [STREPTOMYCIN] | 6.25 (≈ 10.7 µM) | 6.25 (≈ 10.7 µM) | 6.25 (≈ 10.7 µM) | 3.12 (≈ 5.37 µM) | 3.12 (≈ 5.37 µM) | 1.56 (≈ 2.69 µM) |  |  |  |  |  |  |  | 
CC1(C)O[C@H]2O[C@@H]3COB(c4ccsc4)O[C@@H]3[C@H]2O1 | 4.68 (≈ 16.6 µM) | 75 (≈ 266 µM) | 37.5 (≈ 133 µM) | 18.8 (≈ 66.5 µM) | 75 (≈ 266 µM) | 18.8 (≈ 66.5 µM) | 12 | 0 | 10 | 14 | 14 | 7 | 16 | 20
CC1(C)O[C@H]2O[C@@H]3COB(c4ccc(C=O)cc4)O[C@@H]3[C@H]2O1 | 4.68 (≈ 15.4 µM) | 18.8 (≈ 61.7 µM) | 9.38 (≈ 30.8 µM) | 18.8 (≈ 61.7 µM) | 4.68 (≈ 15.4 µM) | 37.5 (≈ 123 µM) | 6 | 12 | 14 | 13 | 19 | 14 | 8 | 17
CC1(C)O[C@H]2O[C@@H]3COB(c4ccccc4)O[C@@H]3[C@H]2O1 | 18.8 (≈ 67.9 µM) | 37.5 (≈ 136 µM) | 75 (≈ 272 µM) | 18.8 (≈ 67.9 µM) | 75 (≈ 272 µM) | 37.5 (≈ 136 µM) | 8 | 0 | 0 | 0 | 0 | 6 | 12 | 0

Continued, in another order:

MIC (Escherichia coli) [µg/mL] | MIC (Bacillus subtilis) [µg/mL] | MIC (Staphylococcus aureus) [µg/mL] | MIC [9] [µg/mL] | MIC (Klebsiella pneumoniae) [µg/mL] | MIC (Pseudomonas aeruginosa) [µg/mL] | SMILES | zone of inhibition at 100 µg/disc (Aspergillus niger [1]) [mm] | zone of inhibition at 100 µg/disc (Candida albicans [2]) [mm] | zone of inhibition at 100 µg/disc (Saccharomyces cerevisiae [3]) [mm] | zone of inhibition at 100 µg/disc (Diutina rugosa [4]) [mm] | zone of inhibition at 150 µg/disc (Saccharomyces cerevisiae [5]) [mm] | zone of inhibition at 150 µg/disc (Candida albicans [6]) [mm] | zone of inhibition at 150 µg/disc (Aspergillus niger [7]) [mm] | zone of inhibition at 150 µg/disc (Diutina rugosa [8]) [mm]
9.38 (≈ 29.2 µM) | 2.34 (≈ 7.29 µM) | 4.68 (≈ 14.6 µM) | 9.38 (≈ 29.2 µM) | 4.68 (≈ 14.6 µM) | 18.8 (≈ 58.4 µM) | CC1(C)O[C@H]2O[C@@H]3COB(c4cccc([N+](=O)[O-])c4)O[C@@H]3[C@H]2O1 | 14 | 13 | 11 | 16 | 16 | 18 | 18 | 20
150 (≈ 496 µM) | 75 (≈ 248 µM) | 75 (≈ 248 µM) | 75 (≈ 248 µM) | 150 (≈ 496 µM) | 37.5 (≈ 124 µM) | C=Cc1ccc(B2OC[C@H]3O[C@@H]4OC(C)(C)O[C@@H]4[C@H]3O2)cc1 | 9 | 6 | 6 | 0 | 8 | 9 | 14 | 0
150 (≈ 517 µM) | 150 (≈ 517 µM) | 150 (≈ 517 µM) | 150 (≈ 517 µM) | 150 (≈ 517 µM) | 150 (≈ 517 µM) | Cc1ccc(B2OC[C@H]3O[C@@H]4OC(C)(C)O[C@@H]4[C@H]3O2)cc1 | 0 | 0 | 0 | 0 | 0 | 0 | 0 | 6
12.5 (≈ 37.4 µM) | 1.56 (≈ 4.67 µM) | 1.56 (≈ 4.67 µM) | 3.12 (≈ 9.35 µM) | 6.25 (≈ 18.7 µM) | 12.5 (≈ 37.4 µM) | CC1(C)S[C@@H]2[C@H](NC(=O)Cc3ccccc3)C(=O)N2[C@H]1C(=O)O [PENICILLIN G] |  |  |  |  |  |  |  | 
150 (≈ 490 µM) | 150 (≈ 490 µM) | 150 (≈ 490 µM) | 150 (≈ 490 µM) | 75 (≈ 245 µM) | 150 (≈ 490 µM) | COc1ccc(B2OC[C@H]3O[C@@H]4OC(C)(C)O[C@@H]4[C@H]3O2)cc1 | 0 | 0 | 0 | 7 | 0 | 0 | 0 | 10
37.5 (≈ 128 µM) | 75 (≈ 255 µM) | 18.8 (≈ 63.8 µM) | 75 (≈ 255 µM) | 37.5 (≈ 128 µM) | 75 (≈ 255 µM) | CC1(C)O[C@H]2O[C@@H]3COB(c4ccc(F)cc4)O[C@@H]3[C@H]2O1 | 0 | 6 | 7 | 11 | 10 | 8 | 6 | 14
